What is called IC50 is the point on the concentration scale where inhibition reaches its midpoint.

The target in data set [1] is T1, hOCT1 (Homo sapiens, UniProt O15245).
T1 sequence (O15245 1-554): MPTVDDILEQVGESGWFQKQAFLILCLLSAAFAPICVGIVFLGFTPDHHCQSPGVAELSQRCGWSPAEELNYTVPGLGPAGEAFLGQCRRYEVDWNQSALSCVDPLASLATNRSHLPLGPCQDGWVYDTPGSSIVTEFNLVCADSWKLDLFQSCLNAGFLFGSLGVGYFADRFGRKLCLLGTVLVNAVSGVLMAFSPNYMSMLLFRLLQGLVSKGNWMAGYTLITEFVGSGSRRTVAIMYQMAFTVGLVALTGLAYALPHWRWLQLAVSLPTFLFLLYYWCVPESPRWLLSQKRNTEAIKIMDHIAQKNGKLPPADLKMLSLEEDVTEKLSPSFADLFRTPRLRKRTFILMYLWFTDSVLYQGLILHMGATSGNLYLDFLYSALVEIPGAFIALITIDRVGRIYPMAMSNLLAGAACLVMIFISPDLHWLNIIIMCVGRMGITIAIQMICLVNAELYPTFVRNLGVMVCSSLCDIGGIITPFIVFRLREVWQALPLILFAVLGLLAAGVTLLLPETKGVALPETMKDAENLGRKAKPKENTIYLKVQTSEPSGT
Briefly: Inhibition of 14C-TEA uptake in hOCT1-transfected cells by liquorice ingredients. The following applies: read-out: IC50 on hOCT1; 14C-TEA probe, 5 min. The class given is in vitro ADME. Put shortly: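 Transfected and mock cells were seeded at 2 × 10^5/well and grown 48 h. They were then exposed at 37 °C to test compound at 1, 3, 10, 30 and 100 μmol L−1 (DMSO <0.2%) with either 5 μmol L−1 14C-PAH for 2 min (hOAT1) or 5 μmol L−1 14C-TEA for 5 min (hOCT1). Uptake was stopped with cold DPBS and three rinses, cells lysed in 0.1 mol L−1 NaOH, counted by liquid scintillation (dpm), and IC50 calculated.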

Data set [2] has as its target T2, hOATP1B1 (Homo sapiens, UniProt Q9Y6L6).
T2 sequence (Q9Y6L6 1-691): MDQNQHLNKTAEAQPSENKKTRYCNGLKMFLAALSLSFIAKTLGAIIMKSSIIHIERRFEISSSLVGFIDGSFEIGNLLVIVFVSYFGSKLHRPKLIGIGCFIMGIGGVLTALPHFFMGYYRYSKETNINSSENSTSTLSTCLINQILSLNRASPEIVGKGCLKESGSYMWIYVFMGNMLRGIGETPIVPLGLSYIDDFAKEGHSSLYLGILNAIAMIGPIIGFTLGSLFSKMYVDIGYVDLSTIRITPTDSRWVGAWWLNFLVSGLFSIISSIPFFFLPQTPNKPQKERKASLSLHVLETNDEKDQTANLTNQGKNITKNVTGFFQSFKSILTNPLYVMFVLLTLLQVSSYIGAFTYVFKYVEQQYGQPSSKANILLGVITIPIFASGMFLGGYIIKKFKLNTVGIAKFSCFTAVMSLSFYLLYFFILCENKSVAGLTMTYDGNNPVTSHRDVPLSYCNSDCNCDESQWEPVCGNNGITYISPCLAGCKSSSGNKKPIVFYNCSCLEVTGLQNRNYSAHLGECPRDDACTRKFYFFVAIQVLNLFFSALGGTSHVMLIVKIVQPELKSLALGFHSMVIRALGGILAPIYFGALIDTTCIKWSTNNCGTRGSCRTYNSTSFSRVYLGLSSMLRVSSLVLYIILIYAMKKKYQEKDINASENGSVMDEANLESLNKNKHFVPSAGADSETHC
The format is in vitro ADME.

The structures appear in SMILES notation.

For the molecule `C=CC(C)(C)c1cc(/C=C/C(=O)c2ccc(O)cc2)c(OC)cc1O` [licochalcone A], the IC50 in data set [1] came out at 14 µM; in data set [2] (read-out: IC50 on hOATP1B1, 3H-ES probe, 2 min), 1.27 µM. The “inhibition of hOATP1B1” value in data set [2] (screening at 100 μm) is “strong inhibitors”.

The values are drawn from PMC9064382 (RSC Advances, 2019).
